Assay results from ChEMBL document CHEMBL1125540, “Antiviral and antitumor structure-activity relationship studies on tetracyclic eudistomines” (1992).
≈ marks a conversion by molar mass, not a printed value.

Tests used:
Format in all cases: functional
[1] = tested on: Vero; assay: Evaluation for antiviral activity against parainfluenza-3 virus in Vero cell cultures (Concentration required to reduce virus-induced cytopathogenicity by 50%); conditions: Chlorocebus sabaeus
Method in brief: (§1)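 Vero cultures were infected with parainfluenza-3, reovirus-1, Sindbis, Coxsackie B4 or Semliki forest virus. Values are concentrations giving 50% reduction of virus-induced cytopathogenicity, or a microscopically detectable alteration of normal cell morphology for cytotoxicity. Each is the average of two separate experiments.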

[2] = Evaluated for antiviral activity against herpes simplex virus-1(KOS) in primary rabbit kidney cell cultures(PRK) (Concentration required to reduce virus-induced cytopathogenicity by 50%); conditions: Oryctolagus cuniculus
[3] = tested on: Vero; assay: Evaluation for antiviral activity against Coxsackie virus B4 in Vero cell cultures (Concentration required to reduce virus-induced cytopathogenicity by 50%); conditions: Chlorocebus sabaeus; method in brief: as §1
[4] = Evaluation for antiviral activity against herpes simplex virus-2(G) in primary rabbit kidney cell cultures(PRK) (Concentration required to reduce virus-induced cytopathogenicity by 50%); conditions: Oryctolagus cuniculus
[5] = tested on: Vero; assay: Evaluation for antiviral activity against reo virus-1 in Vero cell cultures (Concentration required to reduce virus-induced cytopathogenicity by 50%); conditions: Chlorocebus sabaeus; method in brief: as §1
[6] = tested on: Vero; assay: Evaluation for antiviral activity against Sindbis virus in Vero cell cultures (Concentration required to reduce virus-induced cytopathogenicity by 50%); conditions: Chlorocebus sabaeus; method in brief: as §1
[7] = tested on: HeLa; assay: Evaluation for antiviral activity against polio virus-1 in HeLa cell cultures (Concentration required to reduce virus-induced cytopathogenicity by 50%); conditions: Homo sapiens
Method in brief: (§2)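 HeLa cultures were infected with respiratory syncytial, vesicular stomatitis, Coxsackie B4 or polio-1 virus. The antiviral end-point is 50% reduction of virus-induced cytopathogenicity. Cytotoxicity is the minimum concentration producing microscopically detectable alteration of normal cell morphology.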

[8] = tested on: HeLa; assay: Evaluation for antiviral activity against vesicular stomatitis virus in HeLa cell cultures (Concentration required to reduce virus-induced cytopathogenicity by 50%); conditions: Homo sapiens; method in brief: as §2
[9] = Evaluation in PRK cell cultures for cytotoxicity that is to cause microscopically detectable alteration of normal cell morphology; conditions: Oryctolagus cuniculus
[10] = tested on: Vero; assay: Evaluation for antiviral activity against forest virus in Vero cell cultures (Concentration required to reduce virus-induced cytopathogenicity by 50%); conditions: Chlorocebus sabaeus; method in brief: as §1
[11] = tested on: HeLa; assay: Evaluation in HeLa cell cultures for cytotoxicity that is to cause microscopically detectable alteration of normal cell morphology; conditions: Homo sapiens; method in brief: as §2
[12] = tested on: HeLa; assay: Evaluation for antiviral activity against Coxsackie virus B4 in HeLa cell cultures (Concentration required to reduce virus-induced cytopathogenicity by 50%); conditions: Homo sapiens; method in brief: as §2
[13] = Evaluation for antiviral activity against vesicular stomatitis virus in primary rabbit kidney cell cultures(PRK) (Concentration required to reduce virus-induced cytopathogenicity by 50%); conditions: Oryctolagus cuniculus
[14] = tested on: Vero; assay: Evaluation in Vero cell cultures for cytotoxicity that is to cause microscopically detectable alteration of normal cell morphology; conditions: Chlorocebus sabaeus; method in brief: as §1
[15] = Evaluation for antiviral activity against vaccinia virus in primary rabbit kidney cell cultures(PRK) (Concentration required to reduce virus-induced cytopathogenicity by 50%); conditions: Oryctolagus cuniculus
[16] = tested on: Influenza A virus; assay: Concentration required to reduce influenza virus A (ishikawa) induced cytopathogenicity by 50%
Method in brief: (§3)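 Influenza A and B virus replication in MDCK cultures. Antiviral value is the concentration giving 50% reduction of virus-induced cytopathogenicity. Cytotoxicity is the concentration causing a microscopically detectable change in normal cell morphology.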

[17] = tested on: Influenza B virus; assay: Concentration required to reduce influenza virus B (singapore) induced cytopathogenicity by 50%; method in brief: as §3
[18] = tested on: MDCK; assay: Compound was evaluated in MDCK cell cultures for cytotoxicity that is to cause microscopically detectable alteration of normal cell morphology; conditions: Canis lupus familiaris; method in brief: as §3
[19] = Evaluation for antiviral activity against herpes simplex virus-2(196) in primary rabbit kidney cell cultures(PRK) (Concentration required to reduce virus-induced cytopathogenicity by 50%); conditions: Oryctolagus cuniculus
[20] = tested on: HeLa; assay: Compound was evaluated for antiviral activity against respiratory syncitial virus (long) in HeLa cell cultures (Concentration required to reduce virus-induced cytopathogenicity by 50%); conditions: Homo sapiens; method in brief: as §2
[21] = tested on: L1210; assay: Inhibitory effect on the proliferation of murine leukemia cells (L1210); conditions: Mus musculus, read-out: ID50 (the source's name)
Method in brief: (§4)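 Proliferation assay in murine leukemia L1210, human T-lymphoblast Molt-4F and human T-lymphocyte MT-4 cells. ID50 is the dose inhibiting tumor cell proliferation by 50%, expressed in μg/mL.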

[22] = tested on: MT4; assay: Inhibitory effect on the proliferation of human T-lymphocyte (MT-4); conditions: read-out: ID50 (the source's name); method in brief: as §4
[23] = tested on: MOLT-4F; assay: Inhibitory effect on the proliferation of human T-lymphoblast cells (Molt-4F); conditions: read-out: ID50 (the source's name); method in brief: as §4
[24] = Evaluation for antiviral activity against herpes simplex virus-1 (McIntyre) in primary rabbit kidney cell cultures(PRK) (Concentration required to reduce virus-induced cytopathogenicity by 50%); conditions: Oryctolagus cuniculus
[25] = Evaluation for antiviral activity against herpes simplex virus-2(Lyons) in primary rabbit kidney cell cultures(PRK) (Concentration required to reduce virus-induced cytopathogenicity by 50%); conditions: Oryctolagus cuniculus
[26] = Evaluation for antiviral activity against herpes simplex virus-1(TK-) (B2006) in primary rabbit kidney cell cultures(PRK) (Concentration required to reduce virus-induced cytopathogenicity by 50%); conditions: Oryctolagus cuniculus
[27] = Evaluation for antiviral activity against herpes simplex virus-1(F) in primary rabbit kidney cell cultures(PRK) (Concentration required to reduce virus-induced cytopathogenicity by 50%); conditions: Oryctolagus cuniculus

Compound	MIC [1]	MIC [2]	MIC [3]	MIC [4]	MIC [5]	MIC [6]	MIC [7]	MIC [8]	MCC [9]	MIC [10]	MCC [11]	MIC [12]	MIC [13]	MCC [14]	MIC [15]	MIC [16]	MIC [19]	MIC [24]	MIC [25]	MIC [26]	other results
C[C@@H]1CSCON2CCc3c([nH]c4ccccc34)[C@H]12	> 40 mg/L	> 100 mg/L	20 mg/L (≈ 72.9 µM)	> 100 mg/L	> 40 mg/L	20 mg/L (≈ 72.9 µM)	> 40 mg/L	> 40 mg/L	> 100 µg/mL	> 40 mg/L	40 µg/mL	> 40 mg/L	> 100 mg/L	> 100 µg/mL	> 100 mg/L	–	–	–	–	–	–
O[C@@H]1CSCON2CCc3c([nH]c4ccccc34)[C@@H]12	> 40 mg/L	> 100 mg/L	> 40 mg/L	> 100 mg/L	> 40 mg/L	20 mg/L (≈ 72.4 µM)	> 100 mg/L	> 100 mg/L	> 100 µg/mL	> 40 mg/L	100 µg/mL	> 40 mg/L	> 100 mg/L	> 100 µg/mL	> 100 mg/L	> 1.6 mg/L	–	–	–	–	MIC [17]: > 1.6 mg/L; MCC [18]: 3 µg/mL
c1ccc2c3c([nH]c2c1)C1CCSCON1CC3 (stereo unspecified)	> 10 mg/L	–	> 10 mg/L	> 100 mg/L	> 10 mg/L	> 10 mg/L	> 10 mg/L	> 10 mg/L	> 200 µg/mL	> 10 mg/L	> 40 µg/mL	> 10 mg/L	> 100 mg/L	> 40 µg/mL	> 100 mg/L	> 40 mg/L	> 100 mg/L	> 100 mg/L	> 100 mg/L	> 100 mg/L	MIC [17]: > 40 mg/L; MIC [20]: > 8 mg/L; IC50 [21]: 24.9 mg/L (≈ 95.6 µM); IC50 [22]: 96 mg/L (≈ 369 µM); IC50 [23]: 18.3 mg/L (≈ 70.3 µM); MCC [18]: 80 µg/mL
Nc1nccc2c1ncn2[C@@H]1C[C@H](CO)[C@@H](O)[C@H]1O [3-DEAZAARISTEROMYCIN A]	2 mg/L (≈ 7.57 µM)	> 200 mg/L	20 mg/L (≈ 75.7 µM)	> 200 mg/L	2 mg/L (≈ 7.57 µM)	20 mg/L (≈ 75.7 µM)	> 400 mg/L	2 mg/L (≈ 7.57 µM)	> 400 µg/mL	> 400 mg/L	> 400 µg/mL	> 400 mg/L	2 mg/L (≈ 7.57 µM)	> 400 µg/mL	0.7 mg/L (≈ 2.65 µM)	–	> 200 mg/L	> 200 mg/L	> 200 mg/L	150 mg/L (≈ 568 µM)	MIC [27]: > 200 mg/L
O=c1[nH]c(=O)n([C@H]2C[C@H](O)[C@@H](CO)O2)cc1/C=C/Br [BRIVUDINE]	> 400 mg/L	–	> 400 mg/L	7 mg/L (≈ 21 µM)	> 400 mg/L	> 400 mg/L	> 400 mg/L	> 400 mg/L	> 400 µg/mL	> 400 mg/L	> 400 µg/mL	> 400 mg/L	> 200 mg/L	> 400 µg/mL	7 mg/L (≈ 21 µM)	–	70 mg/L (≈ 210 µM)	0.02 mg/L (≈ 0.06 µM)	70 mg/L (≈ 210 µM)	150 mg/L (≈ 450 µM)	MIC [27]: 0.02 mg/L (≈ 0.06 µM)
NC(=O)c1ncn([C@@H]2O[C@H](CO)[C@@H](O)[C@H]2O)n1 [RIBAVIRIN]	20 mg/L (≈ 81.9 µM)	> 200 mg/L	70 mg/L (≈ 287 µM)	> 200 mg/L	70 mg/L (≈ 287 µM)	40 mg/L (≈ 164 µM)	70 mg/L (≈ 287 µM)	20 mg/L (≈ 81.9 µM)	> 400 µg/mL	40 mg/L (≈ 164 µM)	> 400 µg/mL	70 mg/L (≈ 287 µM)	> 400 mg/L	> 400 µg/mL	20 mg/L (≈ 81.9 µM)	15 mg/L (≈ 61.4 µM)	> 200 mg/L	> 200 mg/L	> 200 mg/L	> 200 mg/L	MIC [17]: 15 mg/L (≈ 61.4 µM); MIC [20]: 3 mg/L (≈ 12.3 µM); MCC [18]: > 200 µg/mL; MIC [27]: > 200 mg/L
